# Unmarked numbers belong to inactive results. Inconclusive results are not listed. Activity calls are given as the source filed them.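 Rule for the calls, unless noted: active = RAM network inhibition above 8.4% in each of two replicates, 3 SD over the compound average; inconclusive = above 8.4% inhibition in only one replicate; inactive = 8.4% inhibition or less in each replicate.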
# How the values were obtained:
# [1] = OD615 S. cerevisiae growth inhibition, permissive medium, pilot counter-assay, permissive growth control for S. cerevisiae lifespan shortening project (AID 705;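 active = growth inhibition above 25% in both replicates, a cutoff set 3 SD above the mean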); conditions: OD615, 24 h, at 10 µM, stronger effect = higher value
# Method in brief: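 System: engineered DeaD yeast; Medium: permissive raffinose/galactose medium; Compound dosing: 10 µM single dose, 0.25% DMSO; Incubation: 4 h cell pre-growth, 24 h exposure at 30 °C; Technique: OD at 615 nm; Evaluation: growth inhibition from lowered OD615 after 24 h.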
# [2] = Restrictive medium S. cerevisiae growth inhibition, OD615, pilot screen of yeast lifespan reduction project, restrictive growth control (AID 706;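 active = growth inhibition above a set limit, 3 SD over mean compound inhibition, in both replicates, cut at about 43% in these data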;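 note: modified DeaD lifespan yeast strain shifted to restrictive glucose medium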); conditions: OD615, 48 h, at 10 µM, stronger effect = higher value
# Method in brief: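 Material: modified S. cerevisiae; buffer or medium: CSMM-D glucose medium; doses: one concentration, 10 µM final, 0.25% DMSO; incubation: 48 h compound exposure at 30 °C; detection: optical density at 615 nm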
# [3] = viability gain of MRP-1-high H69AR cells under doxorubicin, pilot screen, MRP-1 activator project, CellTiter-Glo, duplicate (AID 807;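 active = viability increase at or above a cutoff of the median across tested compounds plus 3 SD, cut at about 8.5% in these data, passing the limit was not always enough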;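 note: compound pretreatment 18-22 h then 72 h combined with doxorubicin; 0% = doxorubicin alone and 100% = vehicle without doxorubicin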); conditions: H69AR viability with doxorubicin, CellTiter-Glo luminescence; at 10 µM; stronger effect = higher value
# [4] = growth suppression of beta-catenin knockout HCT116, pilot screen, human colon tumor cells (AID 823;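 active = cell viability at or below a set limit in both duplicate runs, the limit being the all-compound median minus 4 SD, cut at about 23% in these data, passing the limit was not always enough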;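 note: 0% = wells killed by 20 µM Hyamine and 100% = untreated DMSO cell wells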); conditions: CellTiter-Glo, 60 h, at 10 µM, stronger effect = lower value
# [5] = growth suppression of PTEN-deleted HCT116, pilot screen, cell-based, HCT116 clonal line, CellTiter-Glo (AID 824;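 active = viability at or below 27.92% in each of two runs, the all-compound median minus 4 SD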;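 note: 0% = 20 µM Hyamine control and 100% = vehicle cell control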); conditions: 60 h, at 10 µM, stronger effect = lower value
# [6] = inhibitors of the yeast RAM network, pilot screen, dse1pr::URA3 reporter, 5-FOA selection (AID 869;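 active = inhibition over a set limit, the all-compound mean plus 3 SD, in both replicate runs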;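 note: 0% = DMSO wells with no growth and 100% = 10 µM 1-NA-PP1 with full growth; RAM network block rescues cells from 5-FOA so hits raise OD615 growth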); conditions: S. cerevisiae dse1pr::URA3 5-FOA growth, OD615, 2 d; at 10 µM; stronger effect = higher value; strain carries analog-sensitive mutant Cbk1 kinase
# [7] = RAM signaling pathway blockade in yeast – S. cerevisiae, Pdr1DBD-CYC8 efflux-inhibited sensitized strain, primary screen (AID 1298);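 note: 0% = DMSO untreated cells without growth and 100% = 10 µM 1-NA-PP1 full growth; higher means more yeast growth rescued from 5-FOA killing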; conditions: S. cerevisiae cbk1-as DSE1-URA3 strain, 5-FOA growth OD615, 2 d; at 50 µM; stronger effect = higher value
Compound,growth inhibition [1] [%],growth inhibition [2] [%],viability increase [3] [%],viability [4],viability [5],inhibition [6] [%],RAM network inhibition [7] [%]
COc1ccc(-c2nnc3ccc(SCC(=O)N4CCOCC4)nn23)cc1,3.68,30.1,-2.73,99.6%,105%,0.96,0.73
CCCC(c1c(C)n(C)n(-c2ccccc2)c1=O)c1c(C)n(C)n(-c2ccccc2)c1=O,-9.58,-13.4,-1.18,90.2%,103%,1.16,4.48
CN1C(=O)C(O)(CC(=O)c2cccnc2)c2ccccc21 (configuration not stated),-7.06,-7.81,-4.86,83%,85%,2.05,1.88
Cc1cc(/C=N/n2cnnc2)c(C)n1-c1ccc(OCc2ccc(F)cc2)cc1,-2.2,32.3,-5.79,10.2% (active),11.8% (active),1.71,8.48
Cc1nc2ccccc2c2oc(C(=O)N3CCN(C4CCCCC4)CC3)cc12,7.91,8.38,-3.69,44.1%,57.5%,0.555,3.92
CCOc1cccc(OCCOCCN(C)Cc2ccccc2)c1,2.5,-3.23,-4.15,75.3%,78.9%,0.55,0.2
CCCCCn1c(CCNC(=O)c2cccs2)nc2ccccc21,-9.44,-0.75,-2.25,94.2%,86.4%,2.39,0.13
O=C(NCc1ccco1)c1ccc(Br)c(S(=O)(=O)N2CCCCC2)c1,2.44,-6.06,-2.69,88.8%,88.1%,2.61,4.59
COc1ccc(C(=O)NCCSCc2ccco2)cc1OC,-9.5,5.73,-4.86,98.2%,95.6%,1,5.47
CCc1cccc(Nc2cc(C)nc3ncnn23)c1,-5.35,-1.55,-0.66,99.8%,93%,0.465,6.68
CC1CCCN(Cc2nc3c(c(=O)n(C)c(=O)n3C)n2Cc2cccc3ccccc23)C1 (configuration not stated),-4.69,-2.08,-3.36,73.2%,80%,1.08,0.76
O=C1CC(c2nc3ccccc3[nH]2)CN1c1ccccc1F (configuration not stated),3.64,-1.12,-0.52,98.3%,92.5%,0.355,1.89
CCN(CC)CCOc1ccc(Br)cc1,-12.9,-12.2,-0.72,90.1%,103%,1.24,1.1
Fc1ccc(CSc2nnc(-c3cccnc3)n2Cc2ccco2)cc1,1.42,10.1,-2.14,90.8%,99.8%,1.94,2.25
O=S(=O)(Nc1cccc(-c2nc3cccnc3s2)c1)c1ccc2c(c1)OCCO2,-0.93,13.3,0.73,97.7%,85.3%,3.69,5.51
COC(=O)c1ccc2c(c1)N(C)CCS2,-7.72,-2.27,-0.04,101%,93.9%,0.22,-0.26
Cc1nc(N2CCN(c3ccccc3)CC2)c2c3c(sc2n1)CCC3,-0.345,29.8,3,73.8%,81.5%,1.38,1.62
COc1cccc(-c2cc(C(=O)Nn3cnnc3)c3ccccc3n2)c1,-12.2,-11.8,-3.9,92.5%,94.6%,1.52,3.38

Compound,growth inhibition [1] [%],growth inhibition [2] [%],viability increase [3] [%],viability [4],viability [5],inhibition [6] [%],RAM network inhibition [7] [%]
COc1ccc(CNc2oc(C)nc2C#N)cc1,-0.095,5.62,-1.84,98.6%,93.1%,0.24,6.09
Clc1ccc(C2CC(c3cccs3)n3ncnc3N2)c(Cl)c1 (configuration not stated),-5.32,17.4,-4.06,78.7%,69.3%,2.1,2.15
CC1(C)CC(=O)C(C=NCCN2CCN(C(=O)CC3CCCC3)CC2)=C(O)C1,-24.8,-8.86,-1.93,96.9%,95.2%,1.25,7.49
Cn1c(NC(=O)c2cc(Br)ccc2Cl)cc(=O)n(C)c1=O,5.54,-8.75,-3.46,96.8%,90.7%,1.64,1.23
C=CCn1cc(C(=O)NCCCOC)c(=O)c2cc(S(=O)(=O)N3CCC(C)CC3)ccc21,-10.6,-19.6,-3.54,96.7%,87%,1.56,-0.52
COC(=O)C(Cc1ccccc1)NC(=O)CSc1nc(C)cc(=O)[nH]1 (configuration not stated),-8.37,-4.86,-2.4,101%,91.7%,1.4,-0.21
O=C(CN1CCN(Cc2ccccc2F)C1=O)NCCN1CCOCC1,-2.78,5.44,-0.58,109%,99.5%,1.27,1.5
O=c1cc(-c2c(F)c(F)c(F)c(F)c2F)oc2c(F)c(F)c(F)c(F)c12,-8.86,-6.48,-7,1.3% (active),1.25% (active),-0.35,-1.25
Cc1cc(Nc2ccc(F)cc2)n2nc(C)nc2n1,-2.01,4.12,-0.76,100%,97.2%,-0.875,0.55
O=C(NCc1ccc2c(c1)OCO2)C1CC(=O)N(CCc2ccccc2)C1 (configuration not stated),0.26,0.755,-0.29,96.1%,95.7%,2.38,2.32
CCOc1ccc(NC(=O)CN2C(=O)COc3ccc(Cl)cc32)cc1,-17,-12.8,3.8,97.4%,90.1%,2.06,6.61
CC1=C(C(=O)OC(C)C)C(c2ccc(Br)s2)NC(=O)N1C (configuration not stated),-17,-22.3,0.85,70.6%,77%,0.54,2.29
O=C(NCc1ccccc1)c1cc(S(=O)(=O)N2CCOCC2)ccc1F,-3.95,-30.7,0.27,94.7%,93%,3.29,3.42
O=C1CCCN1CC(CN1CCOCC1)Sc1nc2ccccc2c(=O)n1-c1ccccc1 (configuration not stated),-2.25,-6.07,-6.36,92.1%,97.3%,1.88,1.94
COC(=O)c1ccc2c(c1)N(Cc1cc(C)ccc1C)C(=O)c1ccccc1S2=O (configuration not stated),-0.815,-2.77,-2.53,96.8%,91.9%,0.92,3.53
CCOc1ccccc1C1N(c2ccc(OC)cc2)C(=O)C2CCCN21 (configuration not stated),-3.72,-10.4,-0.9,99.8%,101%,2.9,-1.29
CCCSc1nnc(Cn2c(=O)sc3ccccc32)n1C,-15.8,-38,-2.24,94.3%,87.1%,0.415,-0.25
COc1ccc(Cn2nnc3c(=O)[nH]c(C4CCCN(C(=O)c5ccccc5)C4)nc32)cc1 (configuration not stated),-8.47,-8.09,-1.66,108%,99.9%,-0.35,3.06

# Reference: PubChem BioAssay
